Activity calls are given as the source filed them. The rule behind the calls is not given here.
These compounds were tested on Rattus norvegicus (assay: Antiinflammatory activity against Wistar-Bratislava albino rat assessed as monocyte count at 3.2 mg/kg, ip (Rbv = 7.6+/-0.45%)). Conditions: route intraperitoneal.
Assay type: functional
In the case of `O=C(Cc1csc(-c2cccc(C(F)(F)F)c2)n1)N/N=C/c1cccc(OCc2csc(-c3ccc(Br)cc3)n2)c1`, the Activity is reported as 2.86%.
Compound `Cc1ccc(-c2nc(CC(=O)N/N=C\c3ccc(OCC(=O)c4sc(-c5ccccc5)nc4C)cc3)cs2)cc1` has an Activity of 2.43%.
With `Cc1cnc(NC(=O)C2=C(O)c3ccccc3S(=O)(=O)N2C)s1` [MELOXICAM] the Activity was 2%.
`O=C(Cc1csc(-c2cccc(C(F)(F)F)c2)n1)N/N=C\c1ccc(OCc2csc(-c3ccc(Br)cc3)n2)cc1` was tested, and the Activity was 3.14%.
With `Cc1ccc(-c2nc(CC(=O)N/N=C\c3ccc(OCc4csc(-c5ccc(Br)cc5)n4)cc3)cs2)cc1` the Activity was 2.71%.
`O=C(COc1ccc2c(=O)cc(-c3ccccc3)oc2c1)N/N=C\c1ccc(OCc2csc(-c3ccccc3)n2)cc1` gave an Activity of 3.71%.
`O=C(Cc1csc(-c2cccc(C(F)(F)F)c2)n1)N/N=C/c1cccc(OCc2csc(-c3ccccc3)n2)c1` gave an Activity of 2.4%.

The compounds below were run on Rattus norvegicus (assay: Antiinflammatory activity against Wistar-Bratislava albino rat assessed as neutrophil count at 3.2 mg/kg, ip (Rbv = 55.6+/-1.32%)). Conditions: route intraperitoneal.
Assay type: functional
Compound `O=C(Cc1csc(-c2cccc(C(F)(F)F)c2)n1)N/N=C/c1cccc(OCc2csc(-c3ccc(Br)cc3)n2)c1` has an Activity of 70.86%.
`Cc1ccc(-c2nc(CC(=O)N/N=C\c3ccc(OCC(=O)c4sc(-c5ccccc5)nc4C)cc3)cs2)cc1` gave an Activity of 66%.
`Cc1cnc(NC(=O)C2=C(O)c3ccccc3S(=O)(=O)N2C)s1` [MELOXICAM] showed an Activity of 66.57%.
For `O=C(Cc1csc(-c2cccc(C(F)(F)F)c2)n1)N/N=C\c1ccc(OCc2csc(-c3ccc(Br)cc3)n2)cc1`, the Activity was 63.14%.
With `Cc1ccc(-c2nc(CC(=O)N/N=C\c3ccc(OCc4csc(-c5ccc(Br)cc5)n4)cc3)cs2)cc1` the Activity was 68.28%.
Work on `O=C(COc1ccc2c(=O)cc(-c3ccccc3)oc2c1)N/N=C\c1ccc(OCc2csc(-c3ccccc3)n2)cc1` yielded an Activity of 76%.
For `O=C(Cc1csc(-c2cccc(C(F)(F)F)c2)n1)N/N=C/c1cccc(OCc2csc(-c3ccccc3)n2)c1`, the Activity was 61.71%.

What follows are compounds tested on Rattus norvegicus (assay: Antiinflammatory activity against Wistar-Bratislava albino rat assessed as leukocyte count at 3.2 mg/kg, ip (Rbv = 4952.7+/-436.9 number/mm'3)). Conditions: route intraperitoneal.
Assay type: functional
For `O=C(Cc1csc(-c2cccc(C(F)(F)F)c2)n1)N/N=C/c1cccc(OCc2csc(-c3ccc(Br)cc3)n2)c1`, the Activity was 6914.28 /mm3.
In the case of `Cc1ccc(-c2nc(CC(=O)N/N=C\c3ccc(OCC(=O)c4sc(-c5ccccc5)nc4C)cc3)cs2)cc1`, the Activity is reported as 8742.85 /mm3.
For `Cc1cnc(NC(=O)C2=C(O)c3ccccc3S(=O)(=O)N2C)s1` [MELOXICAM], the Activity was 7660 /mm3.
With `O=C(Cc1csc(-c2cccc(C(F)(F)F)c2)n1)N/N=C\c1ccc(OCc2csc(-c3ccc(Br)cc3)n2)cc1` the Activity was 7402.85 /mm3.
`Cc1ccc(-c2nc(CC(=O)N/N=C\c3ccc(OCc4csc(-c5ccc(Br)cc5)n4)cc3)cs2)cc1` was tested, and the Activity was 7314.28 /mm3.
With `O=C(COc1ccc2c(=O)cc(-c3ccccc3)oc2c1)N/N=C\c1ccc(OCc2csc(-c3ccccc3)n2)cc1` the Activity was 8228.57 /mm3.
`O=C(Cc1csc(-c2cccc(C(F)(F)F)c2)n1)N/N=C/c1cccc(OCc2csc(-c3ccccc3)n2)c1` was tested, and the Activity was 9540 /mm3.

What follows are compounds tested on Rattus norvegicus (assay: Antiinflammatory activity against Wistar-Bratislava albino rat assessed as reduction serum nitrate/nitrite concentration at 3.2 mg/kg, ip). Conditions: not given.
Assay type: functional, organism-based
Parameters: dose 3.2 mg/kg
Procedure, shortened: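 In rats given turpentine oil 0.6 mL/100 g i.m. plus i.p. treatment in 1% carboxymethyl cellulose suspension, serum nitrate was reduced to nitrite with VCl3 in acidic solution. Griess reagents (SULF, NEDD) were then added, and absorbance at 540 nm was read after about 30-45 min incubation.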
In the case of `O=C(Cc1csc(-c2cccc(C(F)(F)F)c2)n1)N/N=C/c1cccc(OCc2csc(-c3ccc(Br)cc3)n2)c1`, the Activity is reported as “Active”.
For `Cc1ccc(-c2nc(CC(=O)N/N=C\c3ccc(OCC(=O)c4sc(-c5ccccc5)nc4C)cc3)cs2)cc1`, the Activity was “Active”.
For `O=C(Cc1csc(-c2cccc(C(F)(F)F)c2)n1)N/N=C\c1ccc(OCc2csc(-c3ccc(Br)cc3)n2)cc1`, the Activity was “inactive”.
`O=C(COc1ccc2c(=O)cc(-c3ccccc3)oc2c1)N/N=C\c1ccc(OCc2csc(-c3ccccc3)n2)cc1` was tested, and the Activity was “inactive”.

Organism: Rattus norvegicus
Experiment: Induction of phagocytosis in Wistar-Bratislava albino rat PMNC using Escherichia coli suspension assessed as reduction in phagocytosis activity after 30 mins
Assay type: functional
Conditions: not given
In the case of `O=C(Cc1csc(-c2cccc(C(F)(F)F)c2)n1)N/N=C/c1cccc(OCc2csc(-c3ccc(Br)cc3)n2)c1`, the Activity is reported as “Active”.
With `Cc1ccc(-c2nc(CC(=O)N/N=C\c3ccc(OCC(=O)c4sc(-c5ccccc5)nc4C)cc3)cs2)cc1` the Activity was “Active”.
In the case of `O=C(COc1ccc2c(=O)cc(-c3ccccc3)oc2c1)N/N=C\c1ccc(OCc2csc(-c3ccccc3)n2)cc1`, the Activity is reported as “Active”.
With `O=C(Cc1csc(-c2cccc(C(F)(F)F)c2)n1)N/N=C/c1cccc(OCc2csc(-c3ccccc3)n2)c1` the Activity was “Active”.

Organism: Rattus norvegicus
Experiment: Induction of phagocytosis in Wistar-Bratislava albino rat PMNC using Escherichia coli suspension assessed as reduction in phagocytosis index after 30 mins
Assay type: functional
Conditions: not given
For `Cc1ccc(-c2nc(CC(=O)N/N=C\c3ccc(OCC(=O)c4sc(-c5ccccc5)nc4C)cc3)cs2)cc1`, the Activity was “Active”.
For `O=C(COc1ccc2c(=O)cc(-c3ccccc3)oc2c1)N/N=C\c1ccc(OCc2csc(-c3ccccc3)n2)cc1`, the Activity was “Active”.
For `O=C(Cc1csc(-c2cccc(C(F)(F)F)c2)n1)N/N=C/c1cccc(OCc2csc(-c3ccccc3)n2)c1`, the Activity was “Active”.

The compounds below were run on Rattus norvegicus (assay: Antiinflammatory activity against Wistar-Bratislava albino rat assessed as lymphocyte count at 3.2 mg/kg, ip (Rbv = 37+/-2.2%)). Conditions: route intraperitoneal.
Assay type: functional
`O=C(Cc1csc(-c2cccc(C(F)(F)F)c2)n1)N/N=C/c1cccc(OCc2csc(-c3ccc(Br)cc3)n2)c1` showed an Activity of 23.43%.
With `Cc1ccc(-c2nc(CC(=O)N/N=C\c3ccc(OCC(=O)c4sc(-c5ccccc5)nc4C)cc3)cs2)cc1` the Activity was 32.14%.
`Cc1cnc(NC(=O)C2=C(O)c3ccccc3S(=O)(=O)N2C)s1` [MELOXICAM] gave an Activity of 32.28%.
In the case of `O=C(Cc1csc(-c2cccc(C(F)(F)F)c2)n1)N/N=C\c1ccc(OCc2csc(-c3ccc(Br)cc3)n2)cc1`, the Activity is reported as 32%.
With `Cc1ccc(-c2nc(CC(=O)N/N=C\c3ccc(OCc4csc(-c5ccc(Br)cc5)n4)cc3)cs2)cc1` the Activity was 28.57%.
For `O=C(COc1ccc2c(=O)cc(-c3ccccc3)oc2c1)N/N=C\c1ccc(OCc2csc(-c3ccccc3)n2)cc1`, the Activity was 23.57%.
Work on `O=C(Cc1csc(-c2cccc(C(F)(F)F)c2)n1)N/N=C/c1cccc(OCc2csc(-c3ccccc3)n2)c1` yielded an Activity of 32.28%.

— ChEMBL document CHEMBL1667748, “Synthesis and anti-inflammatory evaluation of some new acyl-hydrazones bearing 2-aryl-thiazole” (2011)
